Assay [1] can be described thus: Concentration required for 50% reduction in KB cell number after 3-day incubation. The assay is classed as functional, cell-based, Homo sapiens.
Another assay has as its system Nucleic Acid. In words: Effect on cellular protein DNA complex formation(%) at 10 uM in comparison with etoposide. The assay is classed as functional.
Assay [2] concerns the target DNA topoisomerase II (Homo sapiens) (UniProt P11388+Q02880). In words: Inhibition of human DNA Topoisomerase II. The assay is classed as protein assay. Put shortly: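 Human DNA topoisomerase II catalytic inhibition was tested at five concentrations (10, 20, 25, 50 and 100 μM). ID50 was set from the degree of inhibition observed across these concentrations.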

The IC50 is the concentration at which inhibition is half-maximal. The low end stands for greater potency in that assay, the high end for weaker potency in that assay.

`COc1cc([C@@H]2c3cc(O)c(O)cc3[C@@H](Nc3ccc(F)cc3)[C@H]3COC(=O)[C@H]23)cc(OC)c1OC` displayed an IC50 in assay [1] of over 2 µM. This molecule returned a Complex formation in the assay on Nucleic Acid of 11%. In assay [2], this molecule yielded an ID50 of 50 µM.

In assay [1], `COc1cc([C@@H]2c3cc(O)c(O)cc3[C@@H](Nc3cccc(O)c3)[C@H]3COC(=O)[C@H]23)cc(OC)c1O` showed an IC50 of over 2.1 µM. In addition, the Complex formation with Nucleic Acid stood at 18%. In assay [2], the ID50 is 20 µM.

`COc1cc([C@@H]2c3cc4c(cc3[C@@H](Nc3ccc(C#N)cc3)[C@H]3COC(=O)[C@H]23)OCO4)cc(OC)c1O` yielded a half-inhibitory concentration (IC50) in assay [1] of 0.64 µM. Moreover, in the assay with Nucleic Acid, the Complex formation is 211%.

As for `COc1cc2c(cc1OC)[C@@H](Nc1ccc(C#N)cc1)[C@H]1COC(=O)[C@@H]1[C@@H]2c1cc(OC)c(OC)c(OC)c1`, 5.8 µM corresponded to half-maximal inhibition in assay [1] (IC50). The Complex formation in the assay with Nucleic Acid was 12%. The molecule also came in with an ID50 in assay [2] of over 100 µM.

The molecule `COc1cc2c(cc1OC)[C@@H](Nc1ccc(F)cc1)[C@H]1COC(=O)[C@@H]1[C@@H]2c1cc(OC)c(OC)c(OC)c1` displayed an IC50 in assay [1] of 7.6 µM. In the assay on Nucleic Acid, this molecule came in with a Complex formation of 8%. Besides, the ID50 in assay [2] was over 100 µM.

In the case of `COc1cc([C@@H]2c3cc(O)c(O)cc3[C@@H](Nc3ccc([N+](=O)[O-])cc3)[C@H]3COC(=O)[C@H]23)cc(OC)c1O`, the concentration for half-maximal inhibition (IC50) in assay [1] is 1.5 µM. Also, in the assay on Nucleic Acid, the Complex formation was found to be 99%. For the same molecule, in assay [2], the ID50 came to 20 µM.

Take `COc1cc([C@@H]2c3cc(O)c(O)cc3[C@@H](Nc3ccccc3)[C@H]3COC(=O)[C@H]23)cc(OC)c1O`: the IC50 in assay [1] is over 2.2 µM. Further, the Complex formation with Nucleic Acid amounted to 84%. The same molecule registered an ID50 in assay [2] of 25 µM.

On to `COc1cc([C@@H]2c3cc(O)c(O)cc3[C@@H](Nc3ccc(C#N)cc3)[C@H]3COC(=O)[C@H]23)cc(OC)c1OC`, for which the IC50 in assay [1] is over 2 µM. The same molecule displayed a Complex formation in the assay with Nucleic Acid of 33%. The molecule further gave an ID50 in assay [2] of over 100 µM.

`CCOC(=O)c1ccc(N[C@@H]2c3cc(OC)c(OC)cc3[C@@H](c3cc(OC)c(OC)c(OC)c3)[C@H]3C(=O)OC[C@@H]32)cc1` displayed an IC50 in assay [1] of 5.5 µM. The Complex formation with Nucleic Acid came out at 9%. In assay [2], this molecule yielded an ID50 of over 100 µM.

The molecule `COc1cc2c(cc1OC)[C@@H](Nc1ccc([N+](=O)[O-])cc1)[C@H]1COC(=O)[C@@H]1[C@@H]2c1cc(OC)c(O)c(OC)c1` returned an IC50 in assay [1] of 1.3 µM. This molecule gave a Complex formation in the assay on Nucleic Acid of 75%. In assay [2], the ID50 turned out to be 100 µM.

In assay [1], `COc1cc([C@@H]2c3cc4c(cc3[C@@H](O[C@@H]3O[C@@H]5CO[C@@H](C)O[C@H]5[C@H](O)[C@H]3O)[C@H]3COC(=O)[C@H]23)OCO4)cc(OC)c1O` [ETOPOSIDE] had an IC50 of 0.2 µM. Also, the Complex formation in the assay on Nucleic Acid was 100%.

In turn, `COc1cc([C@@H]2c3cc(O)c(O)cc3[C@@H](Nc3ccc(C#N)cc3)[C@H]3COC(=O)[C@H]23)cc(OC)c1O` gave an IC50 in assay [1] of 2 µM. This molecule also displayed a Complex formation with Nucleic Acid of 62%. Also, in assay [2], the ID50 was found to be 20 µM.

`COc1cc([C@@H]2c3cc(O)c(O)cc3[C@@H](Nc3ccccc3)[C@H]3COC(=O)[C@H]23)cc(OC)c1OC` registered a concentration for half-maximal inhibition (IC50) in assay [1] of over 2.1 µM. This molecule also yielded a Complex formation in the assay with Nucleic Acid of 9%. Moreover, the ID50 in assay [2] amounted to 50 µM.

In turn, `CCOC(=O)c1ccc(N[C@@H]2c3cc(O)c(O)cc3[C@@H](c3cc(OC)c(O)c(OC)c3)[C@H]3C(=O)OC[C@@H]32)cc1` had an IC50 in assay [1] of 1.46 µM. This molecule registered a Complex formation with Nucleic Acid of 138%. For the same molecule, the ID50 in assay [2] was found to be 20 µM.

As to `COc1cc([C@@H]2c3cc4c(cc3[C@@H](Nc3ccc(F)cc3)[C@H]3COC(=O)[C@H]23)OCO4)cc(OC)c1O`, the IC50 in assay [1] is 0.24 µM. Besides, the Complex formation in the assay on Nucleic Acid is 213%.

`CCOC(=O)c1ccc(N[C@@H]2c3cc(OC)c(OC)cc3[C@@H](c3cc(OC)c(O)c(OC)c3)[C@H]3C(=O)OC[C@@H]32)cc1`: the IC50 in assay [1] was under 0.7 µM. Besides, in the assay with Nucleic Acid, the Complex formation amounted to 127%. The ID50 in assay [2] worked out at 100 µM.

In assay [1], `COc1cc([C@@H]2c3cc(O)c(O)cc3[C@@H](Nc3ccc([N+](=O)[O-])cc3)[C@H]3COC(=O)[C@H]23)cc(OC)c1OC` displayed an IC50 of over 1.9 µM. The Complex formation in the assay on Nucleic Acid was 23%. The molecule also showed an ID50 in assay [2] of over 100 µM.

For `COc1cc2c(cc1OC)[C@@H](Nc1ccc([N+](=O)[O-])cc1)[C@H]1COC(=O)[C@@H]1[C@@H]2c1cc(OC)c(OC)c(OC)c1`, half-maximal inhibition in assay [1] (IC50) required 7.3 µM. Further, the Complex formation in the assay on Nucleic Acid is 8%. The same molecule displayed an ID50 in assay [2] of over 100 µM.

Take `CCOC(=O)c1ccc(N[C@@H]2c3cc4c(cc3[C@@H](c3cc(OC)c(O)c(OC)c3)[C@H]3C(=O)OC[C@@H]32)OCO4)cc1`: inhibition in assay [1] was half-maximal at 0.84 µM (IC50). In the assay on Nucleic Acid, this molecule came in with a Complex formation of 207%.

In assay [1], `COc1cc([C@@H]2c3cc(O)c(O)cc3[C@@H](Nc3cccc(O)c3)[C@H]3COC(=O)[C@H]23)cc(OC)c1OC` returned an IC50 of over 2 µM. The molecule further gave a Complex formation with Nucleic Acid of 4%. This molecule also registered an ID50 in assay [2] of 50 µM.

Consider `COc1cc([C@@H]2c3cc4c(cc3[C@@H](Nc3ccc([N+](=O)[O-])cc3)[C@H]3COC(=O)[C@H]23)OCO4)cc(OC)c1O`, for which the IC50 in assay [1] turned out to be 0.49 µM. In addition, the Complex formation in the assay on Nucleic Acid stood at 323%.

As to `COc1cc2c(cc1OC)[C@@H](Nc1ccc(F)cc1)[C@H]1COC(=O)[C@@H]1[C@@H]2c1cc(OC)c(O)c(OC)c1`, the concentration for half-maximal inhibition (IC50) in assay [1] came out at 0.78 µM. Besides, the Complex formation with Nucleic Acid was 108%. In addition, the ID50 in assay [2] was 50 µM.

`COc1cc2c(cc1OC)[C@@H](Nc1ccc(C#N)cc1)[C@H]1COC(=O)[C@@H]1[C@@H]2c1cc(OC)c(O)c(OC)c1`: the IC50 in assay [1] was under 0.77 µM. This molecule displayed a Complex formation with Nucleic Acid of 125%. This molecule also displayed an ID50 in assay [2] of 50 µM.

In turn, `COc1cc([C@@H]2c3cc(O)c(O)cc3[C@@H](Nc3ccc(F)cc3)[C@H]3COC(=O)[C@H]23)cc(OC)c1O` yielded a half-inhibitory concentration (IC50) in assay [1] of over 2.1 µM. Further, the Complex formation in the assay with Nucleic Acid stood at 52%. Moreover, the ID50 in assay [2] came out at 25 µM.

For the molecule `CCOC(=O)c1ccc(N[C@@H]2c3cc(O)c(O)cc3[C@@H](c3cc(OC)c(OC)c(OC)c3)[C@H]3C(=O)OC[C@@H]32)cc1`, the IC50 in assay [1] was over 1.8 µM. In addition, the Complex formation in the assay with Nucleic Acid stood at 22%. In assay [2], this molecule showed an ID50 of 100 µM.

The record behind these values is ChEMBL document CHEMBL1125392, “Antitumor agents. 124. New 4 beta-substituted aniline derivatives of 6,7-O,O-demethylene-4'-O-demethylpodophyllotoxin and related compounds as potent inhibitors of human DNA topoisomerase II” (J Med Chem, 1992).
